Measurements published in ChEMBL document CHEMBL1250460, “Rational conversion of noncontinuous active region in proteins into a small orally bioavailable macrocyclic drug-like molecule: the HIV-1 CD4:gp120 paradigm” (Bioorg Med Chem, 2010).
Active and inactive are the calls of the source. No cut-off for these calls is given here.

Tests used:
HeLa = assay: Inhibition of HIV1 gp120 binding to CD4 assessed as inhibition of CD4 expressing human HeLa cells by MAGI assay; type: cell-based; settings: Human immunodeficiency virus 1
How it was run: (§1)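 MAGI assay: HeLa-CD4+ beta-gal cells seeded at 15 × 10³ per well, infected with HIV-1 HXB2 with or without inhibitor in the presence of DEAE-dextran. Two days after infection, cells fixed in 1% formaldehyde/0.2% glutaraldehyde in PBS. Stained with ferro/ferricyanide (4 mM each), 2 mM MgCl₂ and 0.4 mg/mL X-Gal. Blue cells counted by light microscopy.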

[1] = test system: Human immunodeficiency virus 1; assay: Antiviral activity against HIV1 assessed as reduction in infection; type: functional; how it was run: as §1
[2] = Cmax in Wistar rat at 10 mg/kg, po; type: ADME, organism-based; design: dose 10 mg/kg, route oral; settings: in vivo
How it was run: (§2)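 Conscious male Wistar rats (275 ± 20 g, n = 5 per route) with jugular vein cannula implanted 24 h before dosing. Given 1 mg/kg IV bolus or 10 mg/kg by oral gavage, dissolved in water. Heparinized blood sampled at several times up to 24 h. Plasma separated by centrifugation (4000 g, 5 min, 4 °C), stored at −70 °C. Parameters from noncompartmental analysis.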

[3] = Cmax in Wistar rat at 1 mg/kg, iv; type: ADME, organism-based; design: dose 1 mg/kg, route intravenous; settings: in vivo; how it was run: as §2
[4] = Tmax in Wistar rat at 10 mg/kg, po; type: ADME, organism-based; design: dose 10 mg/kg, route oral; settings: in vivo; how it was run: as §2
[5] = Tmax in Wistar rat at 1 mg/kg, iv; type: ADME, organism-based; design: dose 1 mg/kg, route intravenous; settings: in vivo; how it was run: as §2
Rattus norvegicus [6] = assay: AUC in Wistar rat at 10 mg/kg, po; type: ADME, organism-based, Plasma; design: dose 10 mg/kg, route oral; settings: in vivo; how it was run: as §2
Rattus norvegicus [7] = assay: Volume of distribution at steady state in Wistar rat at 10 mg/kg, po; type: ADME, organism-based; design: dose 10 mg/kg, route oral; settings: in vivo; how it was run: as §2
[8] = Half life in Wistar rat at 10 mg/kg, po; type: ADME, organism-based; design: dose 10 mg/kg, route oral; settings: in vivo; how it was run: as §2
[9] = Oral bioavailability in Wistar rat at 10 mg/kg; type: ADME, organism-based; settings: in vivo; how it was run: as §2

Cmax [2] | Cmax [3] | Tmax [4] | Tmax [5] | AUC (Rattus norvegicus [6]) | Vdss (Rattus norvegicus [7]) | half-life [8] | bioavailability [9] | SMILES | inhibition (HeLa) | inhibition (INH) [1]
 |  |  |  |  |  |  |  | N=C(N)NCCCC1NC(=O)CCCCCC(=O)NC(Cc2ccc(O)cc2)CN(CC(N)=O)C1=O (stereo unspecified) | inactive | 
866 ng/mL | 102 ng/mL | 18 min | 5 min | 21770 ng·min/mL | 0.6 L/kg | 73 min | 10% | N=C(N)NCCCC1NC(=O)CCCCCC(=O)NC(Cc2ccccc2)CN(CC(N)=O)C1=O (stereo unspecified) | Active | 80%
